Bioassay records: PubChem, several laboratories
Only a selection was taken, and hits are over-represented in it overall.
XiGFP reactiv = reactivates the inactive X chromosome in mouse fibroblasts | XiGFP mouse fibroblasts, % GFP-positive cells imaging, 3 d; cells co-treated with 5-aza-dC sensitizer; scaled so ellipticine positive control = 100% | activation, % at 7.58 µM | actives 0.055% (n = 360,000) | AID 743238;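 active means mean normalized replicate activation at least 10% and every replicate at or above 10%; inconclusive means only one of the two criteria met; inactive means mean below 10% and not all replicates reach 10%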;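 further: 0% = median of on-plate neutral control wells and 100% = ellipticine 6 µM median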
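assay system = SV40-immortalized XiGFP fibroblast cells, line 68-5-11 | buffer or medium = DMEM plus 5-aza-dC sensitizer | doses = single-point pinned compound dosing | times = 3-day compound exposure, then 15 min fixation at room temperature | benchmarks = positive control ellipticine, 6 µM final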
Myeloid diff MLP = compounds promoting myeloid differentiation; ER-HoxA9 myeloid progenitors, lysozyme-GFP differentiation, flow cytometry; calls only at 10 µM; actives 1% (n = 360,000);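 active means normalized GFP-positive differentiation at or above the plate's own cutoff, the solvent-only control mean plus 3 SD; inconclusive means no clear call, values can overlap the other calls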;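 further: cells exposed to compound for four days before flow analysis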
ABCB6 inh 2 = blocks the human ABCB6 transporter | K562-ABCB6 porphyrin accumulation, flow cytometry, 1 h; active compounds read low | actives 0.19% (n = 360,000) | fluorescence ratio to DMSO, % at 10 µM | Q9NP58;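 active means fluorescence ratio to DMSO below 75%, the collection mean minus 3 SD; inconclusive means too few cells collected in the well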;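 further: signal is porphyrin accumulated inside mitochondria; 100% equals median channel fluorescence of DMSO control wells; lower ratio means ABCB6 inhibition with less porphyrin fluorescence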
Target sequence (Q9NP58 whole entry, looked up): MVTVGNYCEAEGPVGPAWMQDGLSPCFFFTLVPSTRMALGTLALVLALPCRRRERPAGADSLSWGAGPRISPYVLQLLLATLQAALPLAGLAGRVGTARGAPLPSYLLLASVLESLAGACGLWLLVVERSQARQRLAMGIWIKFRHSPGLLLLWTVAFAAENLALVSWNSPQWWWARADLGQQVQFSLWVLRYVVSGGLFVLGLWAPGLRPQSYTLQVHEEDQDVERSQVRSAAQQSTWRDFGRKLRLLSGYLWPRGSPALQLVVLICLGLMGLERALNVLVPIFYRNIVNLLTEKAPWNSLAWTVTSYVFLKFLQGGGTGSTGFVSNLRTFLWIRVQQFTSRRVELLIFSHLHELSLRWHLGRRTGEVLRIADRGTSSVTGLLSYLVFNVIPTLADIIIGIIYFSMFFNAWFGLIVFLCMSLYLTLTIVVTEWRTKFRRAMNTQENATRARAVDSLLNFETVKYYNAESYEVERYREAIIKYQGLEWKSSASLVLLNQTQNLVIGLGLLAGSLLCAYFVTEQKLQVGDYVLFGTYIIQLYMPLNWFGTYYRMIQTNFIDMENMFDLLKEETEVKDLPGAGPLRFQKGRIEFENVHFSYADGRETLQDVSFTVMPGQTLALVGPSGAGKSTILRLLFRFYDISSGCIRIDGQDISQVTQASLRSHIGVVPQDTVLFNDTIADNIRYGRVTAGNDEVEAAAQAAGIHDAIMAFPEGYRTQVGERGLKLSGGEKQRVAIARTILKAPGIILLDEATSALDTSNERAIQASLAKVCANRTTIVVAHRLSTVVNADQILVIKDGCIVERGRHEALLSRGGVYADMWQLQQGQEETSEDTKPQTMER
* = called active by the depositor.

`CCCCCCN1C=CC=C/C1=C\C=C(C#N)C#N` gave XiGFP reactiv 0, Myeloid diff MLP inactive and ABCB6 inh 2 99.
`C=CCOc1ccccc1CN(C(=O)CCl)c1ccc2c(c1)OCO2` gave XiGFP reactiv 0, Myeloid diff MLP active and ABCB6 inh 2 88.
`COc1ccc(CCN2C(=O)CSC2=Nc2ccc(C(C)C)cc2)cc1OC` gave XiGFP reactiv 0, Myeloid diff MLP active and ABCB6 inh 2 93.
For CC(C)c1ccc(-c2nc(N3CCCCC3)[nH]c(=O)c2C#N)cc1 the results were Myeloid diff MLP inactive and ABCB6 inh 2 104.
For O=C(C[C@H]1CC[C@@H](NC(=O)c2ccccc2)[C@H](CO)O1)NCc1ccncn1 the results were XiGFP reactiv 0.
For CC(C)[C@H](NC(=O)C1(c2ccccc2)CCN(C(=O)OC(C)(C)C)CC1)C(=O)O the results were Myeloid diff MLP active and ABCB6 inh 2 105.
Screening O=C([C@@H]1[C@@H](CO)[C@@H]2Cn3c(cccc3=O)[C@H]1N2C(=O)c1ccccc1)N1CCCCC1 returned XiGFP reactiv 0.
CO[C@H]1CC[C@@H]2CCN(C)C(=O)[C@@H](C)[C@H](OC)CN(C)C(=O)c3cc(C#N)ccc3OC[C@H]1O2 was read as XiGFP reactiv 0.
Screening Cc1ccccc1S(=O)(=O)N1C[C@@H](O)COC[C@@H]2O[C@H](CC(=O)N3CCCCC3)CC[C@H]21 returned XiGFP reactiv 0.
Screening C[C@@H]1CN([C@@H](C)CO)C(=O)c2cc(NC(=O)c3ccccc3)ccc2O[C@@H](C)CCCCO[C@@H]1CN(C)S(=O)(=O)c1cn(C)cn1 returned XiGFP reactiv 1.
Screening COC(=O)N/N=C/c1ccc([N+](=O)[O-])s1 returned XiGFP reactiv 0, Myeloid diff MLP active and ABCB6 inh 2 109.
Screening O=C(Cc1ccccn1)N1CC(=O)N2[C@H](C1)[C@H](c1ccc(-c3ccc(F)cc3)cc1)[C@@H]2CO returned XiGFP reactiv 0.
O=C(NCc1ccc(F)cc1)[C@H]1[C@H](CO)[C@H]2Cn3c(cccc3=O)[C@@H]1N2 was read as XiGFP reactiv 0.
`CN1/C(=C\C=O)C(C)(C)c2ccccc21` gave XiGFP reactiv 0, Myeloid diff MLP inactive and ABCB6 inh 2 261.
Screening C[C@H]1CN([C@@H](C)CO)C(=O)Cc2cc(NS(=O)(=O)c3ccc(Cl)cc3)ccc2O[C@H]1CN(C)C returned XiGFP reactiv 0.
Cc1cc(C(=O)COc2ccc(F)cc2Br)c(C)n1C was read as XiGFP reactiv 0, Myeloid diff MLP inactive and ABCB6 inh 2 99.
Cn1c(C(=O)NCCN2CCN(c3ccccc3F)CC2)cc2c(=O)n(C)c3ccccc3c21 was read as XiGFP reactiv 0, Myeloid diff MLP active and ABCB6 inh 2 106.
For C/C=C/c1ccc([C@@H]2[C@H]3CN(C(=O)Nc4cccc(OC)c4)CC(=O)N3[C@H]2CO)cc1 the results were XiGFP reactiv 0.
`O=C(NC1CCCc2ccccc21)c1ccccc1` (stereo not given) gave XiGFP reactiv 0, Myeloid diff MLP inactive and ABCB6 inh 2 98.
Screening CNC(=O)C[C@H]1CC[C@H]2[C@@H](COC[C@H](O)CN2Cc2ccc(Cl)c(Cl)c2)O1 returned XiGFP reactiv 0.
Screening CC[n+]1c(/C=C(\C)OC)sc2ccccc21 returned XiGFP reactiv 0, Myeloid diff MLP inactive and ABCB6 inh 2 105.
CCc1nc2ccc(C(=O)Nc3cc(-c4ccccc4)ccc3OC)cn2c1N(C)Cc1ccc(OC)cc1 was read as XiGFP reactiv 0, Myeloid diff MLP inactive and ABCB6 inh 2 93.
Cc1nn(-c2ccccc2)c(N2CCCC2)c1/C=N/NC(=O)c1cccc(S(=O)(=O)Nc2ccc(Cl)cc2)c1 was read as XiGFP reactiv 0, Myeloid diff MLP active and ABCB6 inh 2 95.
`O=c1c(/C=C(\O)c2ccccc2)nc2ccccc2n1-c1ccccc1` gave Myeloid diff MLP active and ABCB6 inh 2 979.
`Cc1ccc(-n2nnnc2SCC(=O)c2c(N)n(C3CC3)c(=O)[nH]c2=O)cc1` gave XiGFP reactiv 0, Myeloid diff MLP active and ABCB6 inh 2 133.
`Nc1c(C(=O)c2ccccc2)sc2nsc(SCCN3CCCC3)c12` gave XiGFP reactiv inconclusive, Myeloid diff MLP active and ABCB6 inh 2 165.
Screening COC(=O)CSc1nnc(-c2ccc(S(=O)(=O)N3CCC(C)CC3)cc2)o1 returned Myeloid diff MLP inactive and ABCB6 inh 2 89.
COc1cccc(-c2ccc([C@H]3[C@H](CO)N4C(=O)CN(C(=O)c5ccncc5)C[C@@H]34)cc2)c1 was read as XiGFP reactiv 0.
Screening CC(C)NC(=O)N1[C@@H]2Cn3c(cccc3=O)[C@H]1[C@@H](C(=O)N1CCC(Cc3ccccc3)CC1)[C@@H]2CO returned XiGFP reactiv 0.
O=S(=O)(NCc1cn2ccsc2n1)c1ccc(Oc2ccccc2)cc1 was read as Myeloid diff MLP active and ABCB6 inh 2 101.
`N#Cc1c(N)nc(Sc2ccc(Cl)cc2)c(C#N)c1-c1ccccc1Cl` gave XiGFP reactiv 0, Myeloid diff MLP active and ABCB6 inh 2 98.
COC(=O)C1=C(C)N(CC2CC2)C(=NCc2cccc(C(F)(F)F)c2)N[C@H]1c1ccccc1 was read as Myeloid diff MLP active and ABCB6 inh 2 101.
Screening O=C1NC(=S)S/C1=C/c1ccc(N2CCOCC2)o1 returned Myeloid diff MLP active and ABCB6 inh 2 123.
Screening CCOC(=O)Cn1cc(-c2ccccc2)nn1 returned Myeloid diff MLP inactive and ABCB6 inh 2 98.
For COc1ccc(S(=O)(=O)N(C)C[C@H]2OCCCC[C@@H](C)Oc3ccc(N(C)C)cc3C(=O)N([C@H](C)CO)C[C@H]2C)cc1 the results were XiGFP reactiv 0.
O=C(N/N=C/c1ccc([N+](=O)[O-])s1)C(O)c1ccccc1 (stereo not given) was read as XiGFP reactiv 0, Myeloid diff MLP inactive and ABCB6 inh 2 104.
For O=C(NCc1ccccc1)c1cccc(COc2ccccc2Cl)c1 the results were Myeloid diff MLP inactive and ABCB6 inh 2 83.
Cc1cc(C(=O)NCc2ccco2)on1 was read as XiGFP reactiv 0, Myeloid diff MLP inactive and ABCB6 inh 2 100.
`COc1cc(C=C2C(=O)c3ccccc3C2=O)cc(OC)c1OC` gave XiGFP reactiv 3, Myeloid diff MLP active and ABCB6 inh 2 105.
`COc1cccc(C2C(C(=O)c3ccc(C)o3)=C(O)C(=O)N2c2cc(C)on2)c1` (stereo not given) gave XiGFP reactiv 0, Myeloid diff MLP inactive and ABCB6 inh 2 97.
For O=C(c1ccc(C(=O)N2CCCc3ccccc32)s1)N1CCCc2ccccc21 the results were Myeloid diff MLP inactive and ABCB6 inh 2 94.
